Source: ChEMBL document CHEMBL3763047, “Flavonoid derivatives as selective ABCC1 modulators: Synthesis and functional characterization” (Eur J Med Chem, 2016)
Active and inactive are the calls of the source. No cut-off for these calls is given here.

Experiments:
[1] = biological target: T1, Multidrug resistance-associated protein 1 (Homo sapiens, UniProt P33527); experiment: (§1) Inhibition of human MRP1 expressed in MDCK2 cells assessed as inhibition of calcein-AM efflux at 30 uM relative to reversan; format: cell-based, MDCK-II; details: mdck-ii, 30 µM
Method in brief: (§2)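 MDCKII-MRP1 cells seeded at 20,000–25,000/well and washed next day with HEPES loading buffer, pH 7.4. Loaded 60 min at 37 °C with 0.5 µM calcein-AM in buffer with BSA and pluronic F127, plus compound (10 nM–100 µM). Cells were PFA-fixed, fluorescence read at 485/535 nm, DMSO control subtracted. […] Mean ± SEM, 2–4 experiments in triplicate.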

ABCG2 (BCRP) = biological target: T2, ABCG2 (BCRP) (Homo sapiens, UniProt Q9UNQ0); experiment: Inhibition of ABCG2 in human MCF7/Topo cells at 10 uM by Hoechst 33342 assay relative to fumitremorgin C; format: cell-based; details: probe Hoechst 33342, read-out: Imax
T2 sequence (Q9UNQ0 whole entry): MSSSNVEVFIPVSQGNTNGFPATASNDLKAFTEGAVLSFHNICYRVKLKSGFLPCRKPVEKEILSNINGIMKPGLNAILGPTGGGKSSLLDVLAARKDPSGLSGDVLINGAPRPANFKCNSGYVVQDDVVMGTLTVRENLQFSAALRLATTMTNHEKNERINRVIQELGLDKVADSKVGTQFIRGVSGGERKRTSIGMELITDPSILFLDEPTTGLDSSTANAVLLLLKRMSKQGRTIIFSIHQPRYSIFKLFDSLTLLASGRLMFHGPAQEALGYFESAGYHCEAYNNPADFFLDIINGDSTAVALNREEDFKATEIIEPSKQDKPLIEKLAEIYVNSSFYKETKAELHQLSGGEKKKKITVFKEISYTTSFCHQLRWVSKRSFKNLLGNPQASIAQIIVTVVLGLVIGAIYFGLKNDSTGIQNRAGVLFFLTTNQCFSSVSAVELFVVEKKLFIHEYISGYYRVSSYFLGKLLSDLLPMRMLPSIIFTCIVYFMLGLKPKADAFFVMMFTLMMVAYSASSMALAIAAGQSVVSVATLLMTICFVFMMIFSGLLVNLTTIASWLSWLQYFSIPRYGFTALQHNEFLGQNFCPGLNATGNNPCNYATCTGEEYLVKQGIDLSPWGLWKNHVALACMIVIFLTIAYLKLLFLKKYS
Method in brief: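 Hoechst 33342 microplate assay in ABCG2-overexpressing MCF-7/Topo cells, kept in EMEM with 10% FCS and 550 nM topotecan. Imax relative to 10 µM fumitremorgin C (100%). IC50 from four-parameter logistic fit. Mean ± SEM, 2–4 experiments.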

[2] = biological target: ATP-dependent translocase ABCB1 (Homo sapiens, UniProt P08183); experiment: Inhibition of ABCB1 in human KBV1 cells assessed as inhibition of calcein-AM efflux; format: cell-based
ABCB1 (P-glycoprotein) = ABCB1 (P-glycoprotein) (Homo sapiens, UniProt P08183); experiment: Inhibition of ABCB1 in human KBV1 cells assessed as inhibition of calcein-AM efflux at 1 uM relative to tariquidar; format: cell-based; details: probe calcein-AM, read-out: Imax
[3] = biological target: T3, Broad substrate specificity ATP-binding cassette transporter ABCG2 (Homo sapiens, UniProt Q9UNQ0); experiment: Inhibition of ABCG2 in human MCF7/Topo cells by Hoechst 33342 assay; format: cell-based
T3 sequence (Q9UNQ0 whole entry): T2 sequence (Q9UNQ0 whole entry)

HaCaT = experiment: Cytotoxicity against human HaCaT cells at 1 to 10 uM after 140 hrs by kinetic crystal violet staining based assay; format: cell-based
Method in brief: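 Spontaneously immortalized human HaCaT keratinocytes in RPMI-1640 with pyruvate, HEPES and added glucose, pre-treated with EDTA before trypsinization. Cytotoxicity followed in a kinetic assay.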

MRP1 (ABCC1) = MRP1 (ABCC1) (Homo sapiens, UniProt P33527); experiment: as §1; format: cell-based, MDCK-II; details: MDCK2 cells expressing human MRP1, probe calcein-AM, read-out: Imax; method in brief: as §2
MDCK2 [4] = experiment: Antiproliferative activity against human ABCC1 transfected MDCK2 cells assessed as reduction in cell proliferation at 1.5 uM by crystal violet staining based assay; format: functional
MDCK2 [5] = experiment: Antiproliferative activity against human ABCC1 transfected MDCK2 cells assessed as reduction in cell proliferation at 10 uM by crystal violet staining based assay; format: functional
Method in brief: (§3)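 MDCKII-MRP1 cells transfected with human ABCC1, kept in DMEM with 10% FCS at 37 °C and 5% CO₂. Kinetic crystal violet chemosensitivity assay with the modulator alone; proliferation followed over time.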

[6] = biological target: T1, Multidrug resistance-associated protein 1; experiment: Inhibition of human ABCC1 transfected in MDCK2 cells assessed as potentiation of etoposide-induced cytotoxicity at 1 and 5 uM by crystal violet staining based assay; format: cell-based; details: mdck-ii
[7] = biological target: T1, Multidrug resistance-associated protein 1; experiment: Inhibition of human ABCC1 transfected in MDCK2 cells assessed as potentiation of doxorubicin-induced cytotoxicity at 1 and 5 uM by crystal violet staining based assay; format: cell-based; details: mdck-ii
[8] = Cytotoxicity against human ABCC1 transfected MDCK2 cells assessed as reduction in cell proliferation at 10 uM by crystal violet staining based assay; format: ADME, Canis lupus familiaris; details: dog, mdck-ii; method in brief: as §3
[9] = Chemical stability in DMEM culture medium supplemented with 10% FCS at 37 degC after 48 hrs by RP-HPLC analysis; format: physicochemical; details: cattle
Method in brief: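 Compounds held in DMEM with 10% FCS at 37 °C for up to 48 h, then analysed for degradation.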

[10] = biological target: T3, Broad substrate specificity ATP-binding cassette transporter ABCG2; experiment: Inhibition of human ABCG2 expressed in HEK293 cells by mitoxantrone flow cytometric analysis; format: cell-based
[11] = biological target: T1, Multidrug resistance-associated protein 1; experiment: Inhibition of human ABCC1 transfected in MDCK2 cells assessed as potentiation of etoposide-induced cytotoxicity at 1 uM by crystal violet staining based assay; format: cell-based; details: mdck-ii
Plasma = experiment: Metabolic stability in NMRI mouse plasma assessed as compound degradation at 140 uM after 1 min to 24 hrs by RP-HPLC analysis

Sequence of ABCB1 (P-glycoprotein) (P08183 whole entry): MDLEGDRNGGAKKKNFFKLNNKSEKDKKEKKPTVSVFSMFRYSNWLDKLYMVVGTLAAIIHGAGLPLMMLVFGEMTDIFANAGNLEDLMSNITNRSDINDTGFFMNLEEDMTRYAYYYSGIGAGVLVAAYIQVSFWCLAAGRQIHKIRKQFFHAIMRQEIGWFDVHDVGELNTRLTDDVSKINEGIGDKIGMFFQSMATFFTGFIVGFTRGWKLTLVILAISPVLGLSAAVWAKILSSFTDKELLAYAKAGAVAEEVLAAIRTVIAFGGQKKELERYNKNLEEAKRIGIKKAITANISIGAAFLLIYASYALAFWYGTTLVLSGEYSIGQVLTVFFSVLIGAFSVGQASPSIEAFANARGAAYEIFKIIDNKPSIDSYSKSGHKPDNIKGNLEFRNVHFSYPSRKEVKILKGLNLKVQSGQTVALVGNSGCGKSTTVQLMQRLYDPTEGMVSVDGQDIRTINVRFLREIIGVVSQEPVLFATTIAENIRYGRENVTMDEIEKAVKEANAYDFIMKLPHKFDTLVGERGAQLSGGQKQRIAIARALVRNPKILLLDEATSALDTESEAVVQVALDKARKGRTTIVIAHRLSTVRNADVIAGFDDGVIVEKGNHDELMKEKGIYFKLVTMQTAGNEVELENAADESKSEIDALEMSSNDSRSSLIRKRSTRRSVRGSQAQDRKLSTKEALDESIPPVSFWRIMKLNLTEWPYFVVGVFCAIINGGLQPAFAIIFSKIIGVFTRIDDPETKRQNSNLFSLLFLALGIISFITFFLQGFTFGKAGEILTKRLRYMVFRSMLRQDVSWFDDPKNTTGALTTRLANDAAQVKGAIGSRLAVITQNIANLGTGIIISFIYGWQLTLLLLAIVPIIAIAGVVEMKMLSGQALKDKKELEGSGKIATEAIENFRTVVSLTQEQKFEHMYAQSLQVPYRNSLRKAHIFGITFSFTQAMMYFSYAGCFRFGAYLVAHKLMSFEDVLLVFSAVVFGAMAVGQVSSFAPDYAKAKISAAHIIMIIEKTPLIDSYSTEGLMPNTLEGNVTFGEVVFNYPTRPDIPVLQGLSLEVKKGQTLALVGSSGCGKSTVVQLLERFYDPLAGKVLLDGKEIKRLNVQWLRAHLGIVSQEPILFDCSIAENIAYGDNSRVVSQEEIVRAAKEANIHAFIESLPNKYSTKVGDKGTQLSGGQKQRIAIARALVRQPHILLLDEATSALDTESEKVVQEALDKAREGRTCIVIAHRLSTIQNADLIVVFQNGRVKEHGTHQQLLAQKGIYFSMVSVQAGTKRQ
Sequence of ATP-dependent translocase ABCB1 (P08183 whole entry): as above
T1 sequence (P33527 whole entry): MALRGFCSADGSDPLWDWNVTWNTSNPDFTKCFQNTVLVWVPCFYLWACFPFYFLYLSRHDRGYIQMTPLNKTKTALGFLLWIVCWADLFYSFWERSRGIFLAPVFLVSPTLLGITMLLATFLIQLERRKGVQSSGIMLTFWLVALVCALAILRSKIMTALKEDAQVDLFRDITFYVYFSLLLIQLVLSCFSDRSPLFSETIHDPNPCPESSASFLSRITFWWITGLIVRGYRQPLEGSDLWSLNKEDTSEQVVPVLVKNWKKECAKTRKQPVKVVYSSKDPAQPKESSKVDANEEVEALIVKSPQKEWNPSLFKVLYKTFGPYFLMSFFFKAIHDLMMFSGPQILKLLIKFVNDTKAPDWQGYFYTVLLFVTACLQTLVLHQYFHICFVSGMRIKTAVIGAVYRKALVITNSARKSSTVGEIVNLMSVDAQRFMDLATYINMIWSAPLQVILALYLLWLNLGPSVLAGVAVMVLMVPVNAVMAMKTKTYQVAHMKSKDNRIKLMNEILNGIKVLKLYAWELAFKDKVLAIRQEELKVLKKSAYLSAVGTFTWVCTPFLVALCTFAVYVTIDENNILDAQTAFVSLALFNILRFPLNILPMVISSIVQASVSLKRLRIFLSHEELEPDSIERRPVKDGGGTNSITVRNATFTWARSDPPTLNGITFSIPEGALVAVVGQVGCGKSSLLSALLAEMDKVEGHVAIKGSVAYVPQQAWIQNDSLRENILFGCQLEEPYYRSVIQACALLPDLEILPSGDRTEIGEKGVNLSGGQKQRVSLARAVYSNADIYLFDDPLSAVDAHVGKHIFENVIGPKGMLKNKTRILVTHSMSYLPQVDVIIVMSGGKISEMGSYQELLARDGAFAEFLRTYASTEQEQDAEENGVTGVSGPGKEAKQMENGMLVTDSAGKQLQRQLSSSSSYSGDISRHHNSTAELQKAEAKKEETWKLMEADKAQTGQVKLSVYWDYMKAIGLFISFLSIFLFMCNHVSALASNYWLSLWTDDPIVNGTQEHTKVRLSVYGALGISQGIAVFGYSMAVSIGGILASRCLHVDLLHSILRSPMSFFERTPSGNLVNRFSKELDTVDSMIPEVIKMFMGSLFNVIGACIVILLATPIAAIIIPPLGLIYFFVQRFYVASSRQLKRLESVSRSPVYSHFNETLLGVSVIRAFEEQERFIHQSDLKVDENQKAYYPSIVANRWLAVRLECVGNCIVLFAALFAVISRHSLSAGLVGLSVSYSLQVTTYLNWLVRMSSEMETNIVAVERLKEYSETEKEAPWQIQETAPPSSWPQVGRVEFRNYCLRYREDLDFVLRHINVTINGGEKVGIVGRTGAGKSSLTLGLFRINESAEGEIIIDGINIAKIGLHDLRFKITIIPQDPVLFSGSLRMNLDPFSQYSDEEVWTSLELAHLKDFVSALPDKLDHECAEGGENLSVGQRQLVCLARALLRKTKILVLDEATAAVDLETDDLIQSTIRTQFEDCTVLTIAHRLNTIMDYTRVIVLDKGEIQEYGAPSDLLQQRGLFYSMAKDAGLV
Sequence of MRP1 (ABCC1) (P33527 whole entry): as above

Emax at 10 µM (ABCG2 (BCRP)) | IC50 ([2]; read-out: IC50) | IC50 ([3]; read-out: IC50) | IC50 ([2]; kbv1) | IC50 ([3]; mcf7/topo) | inhibition at 30 µM (MRP1 (ABCC1)) | SMILES | further results
44% | 32.8 µM | 38.2 µM |  |  |  | COc1cc(OC)c2c(=O)cc(N3CCN(Cc4cccc([N+](=O)[O-])c4)CC3)oc2c1 | Imax [1]: 193.3%; inhibition at 1 µM (ABCB1 (P-glycoprotein)): 29.2%
 |  |  | Not Active | Not Active |  | COc1cc(OC)c2c(=O)cc(N3CCN(Cc4ccc(NC(C)=O)cc4)CC3)oc2c1 | 
 | 58.2 µM | > 100 µM |  |  | 73.1% | COc1cc(OC)c2c(=O)cc(C(=O)N3CCN(Cc4ccc([N+](=O)[O-])cc4)CC3)oc2c1 | Activity (HaCaT): Non-toxic; inhibition at 1 µM (ABCB1 (P-glycoprotein)): 33.4%
72.6% | > 100 µM | 37.6 µM |  |  | 68.8% | COc1cc(OC)c2c(=O)cc(N3CCN(Cc4ccccc4[N+](=O)[O-])CC3)oc2c1 | 
 |  | > 100 µM | Not Active |  |  | COc1ccc(CN2CCN(c3cc(=O)c4c(OC)cc(OC)cc4o3)CC2)cc1 | 
 |  | > 100 µM | Not Active |  |  | COc1cc(OC)c2c(=O)cc(NCCc3ccc(OC)c(OC)c3)oc2c1 | 
 |  |  |  |  |  | COc1cc([C@@H]2c3cc4c(cc3[C@@H](O[C@@H]3O[C@@H]5CO[C@@H](C)O[C@H]5[C@H](O)[C@H]3O)[C@H]3COC(=O)[C@H]23)OCO4)cc(OC)c1O | Activity (MDCK2 [4]): Active; Activity (MDCK2 [5]): Active
108% |  |  | Not Active |  |  | COc1ccc(CCNC(=O)c2cc(=O)c3c(OCc4ccccc4)cccc3o2)cc1OC | 
 |  |  | Not Active | Not Active |  | COc1cc(OC)c2c(=O)cc(N3CCN(Cc4ccccc4)CC3)oc2c1 | 
 | 6.8 µM |  |  |  |  | O=C(NCCCN1CCOCC1)c1cnn2c(-c3ccccc3)cc(-c3ccccc3)nc12 | inhibition (INH) [6]: Active; inhibition (INH) [7]: Active; inhibition at 1 µM (ABCB1 (P-glycoprotein)): 143%; Activity [8]: Non-toxic
 |  |  | Not Active | Not Active |  | COc1cc(OC)c2c(=O)cc(N3CCN(C)CC3)oc2c1 | 
59.1% | > 100 µM | 99.7 µM |  |  | 115% | COc1cc(OC)c2c(=O)cc(N3CCN(Cc4ccc(C#N)cc4)CC3)oc2c1 | 
50.4% | 58.5 µM | 66.6 µM |  |  | 141% | COc1cc(OC)c2c(=O)cc(N3CCN(Cc4ccc(F)c(F)c4)CC3)oc2c1 | inhibition at 1 µM (ABCB1 (P-glycoprotein)): 14.3%
 | 36.6 µM | > 100 µM |  |  | 136% | COc1cc(OC)c2c(=O)cc(N3CCN(Cc4ccc(SC(F)(F)F)cc4)CC3)oc2c1 | inhibition at 1 µM (ABCB1 (P-glycoprotein)): 29.4%
 | > 100 µM | > 100 µM |  |  | 98.8% | COc1cc(OC)c2c(=O)cc(N3CCN(Cc4ccc(S(=O)(=O)C(F)(F)F)cc4)CC3)oc2c1 | 
 | 31.3 µM | > 100 µM |  |  |  | COc1cc(OC)c2c(=O)cc(N3CCN(Cc4ccc(C(F)(F)F)cc4)CC3)oc2c1 | Imax [1]: 158.6%; inhibition at 1 µM (ABCB1 (P-glycoprotein)): 21.8%
90.5% |  | 34.9 µM | Not Active |  | 68.8% | COc1cc(O)c2c(=O)cc(C(=O)N3CCN(Cc4ccccc4[N+](=O)[O-])CC3)oc2c1 | 

Emax at 10 µM (ABCG2 (BCRP)) | IC50 ([2]; read-out: IC50) | IC50 ([3]; read-out: IC50) | IC50 ([2]; kbv1) | IC50 ([3]; mcf7/topo) | inhibition at 30 µM (MRP1 (ABCC1)) | SMILES | further results
 |  |  | Not Active | Not Active | 14% | COc1cc(OC)c2c(=O)cc(NCCCN3CCOCC3)oc2c1 | 
 |  |  | Not Active | Not Active | 19.7% | COc1cc(OC)c2c(=O)cc(N3CCN(C(=O)c4ccc([N+](=O)[O-])cc4)CC3)oc2c1 | 
 |  |  | Not Active | Not Active |  | COc1cc(OC)c2c(=O)cc(N3CCN(Cc4ccc(N)cc4)CC3)oc2c1 | 
 | 0.22 µM |  |  |  |  | COc1cc2c(cc1OC)CN(CCc1ccc(NC(=O)c3cc(OC)c(OC)cc3NC(=O)c3cnc4ccccc4c3)cc1)CC2 | 
 | 83.9 µM | > 100 µM |  |  | 139% | COc1cc(OC)c2c(=O)cc(C(=O)N3CCN(CCc4ccc([N+](=O)[O-])cc4)CC3)oc2c1 | Activity (HaCaT): Non-toxic; Stability [9]: Stable; inhibition at 1 µM (ABCB1 (P-glycoprotein)): 37.7%
84.1% | 15.8 µM | 16.3 µM |  |  |  | O=C(c1cc(=O)c2c(OCc3ccccc3)cccc2o1)N1CCN(Cc2ccccc2)CC1 | % inhibition [10]: 9.8%; inhibition at 1 µM (ABCB1 (P-glycoprotein)): 34.3%
 |  |  | Not Active | Not Active |  | COc1cc(OC)c2c(=O)cc(N3CCN(Cc4ccc(S(C)(=O)=O)cc4)CC3)oc2c1 | 
 |  |  | Not Active | Not Active | 120% | COc1cc(OC)c2c(=O)cc(N3CCN(Cc4ccc5nonc5c4)CC3)oc2c1 | Activity (HaCaT): Non-toxic; Stability [9]: Stable; inhibition (INH) [11]: Active; inhibition (INH) [7]: Active; Stability (Plasma): Stable; Activity [8]: Non-toxic
 |  |  | Not Active | Not Active |  | CN(C)C(=O)CCSC(SCCC(=O)[O-])c1cccc(/C=C/c2ccc3ccc(Cl)cc3n2)c1.[Na+] (stereo not drawn) | 
23.1% |  | 12 µM | Not Active |  | 70.5% | COc1cc(O)c2c(=O)cc(C(=O)N3CCN(Cc4ccc([N+](=O)[O-])cc4)CC3)oc2c1 | Activity (HaCaT): Non-toxic; Stability [9]: Stable
31.9% | 33 µM | 36.9 µM |  |  | 118% | COc1cc(OC)c2c(=O)cc(N3CCN(CCc4ccc([N+](=O)[O-])cc4)CC3)oc2c1 | Activity (HaCaT): Non-toxic; Stability [9]: Stable; inhibition at 1 µM (ABCB1 (P-glycoprotein)): 54.8%
 |  |  | Not Active | Not Active | 38.8% | COc1cccc2oc(N3CCN(Cc4ccc([N+](=O)[O-])cc4)CC3)cc(=O)c12 | 
56.9% |  | 87.8 µM | Not Active |  | 130% | COc1cc(OC)c2c(=O)cc(N3CCN(Cc4ccc([N+](=O)[O-])cc4)CC3)oc2c1 | Activity (HaCaT): Non-toxic; Stability [9]: Stable
22.6% |  |  | Not Active |  | 64.1% | COc1cc(OC)c2c(=O)cc(N3CCN(c4ccc([N+](=O)[O-])cc4)CC3)oc2c1 | 
 | > 100 µM | > 100 µM |  |  | 118% | COC(=O)c1ccc(CN2CCN(c3cc(=O)c4c(OC)cc(OC)cc4o3)CC2)cc1 | 
 |  | > 100 µM | Not Active |  | 44.5% | COc1cc(OC)c2c(=O)cc(N3CCN(CCc4ccccc4)CC3)oc2c1 | Activity (HaCaT): Non-toxic; Stability [9]: Stable
